Results: ChEMBL document CHEMBL1165860, “Synthesis and potential cytotoxic activity of new phenanthrylphenol-pyrrolobenzodiazepines” (2010)
The source made the active and inactive calls. No cut-off for these calls is given here.

What was measured:
MCF7 [1] = test: Cell cycle arrest in human MCF7 cells assessed as accumulation at G2/M phase at 2 uM after 24 hrs using propidium iodide staining by flow cytometry; format: functional
In short: (§1)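 MCF-7 cells were grown in DMEM with 10% fetal calf serum, penicillin and streptomycin, at 37 °C in 5% CO2. They were treated for 24 h at 2 and 4 µM, with DMSO-treated cells as controls. Cells were trypsinised, fixed in ice-cold 70% ethanol at 4 °C for 30 min, and RNaseA-treated at 37 °C for 30 min. Phases were read by flow cytometry.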

MCF7 [2] = test: Cell cycle arrest in human MCF7 cells assessed as accumulation at G1 phase at 4 uM after 24 hrs using propidium iodide staining by flow cytometry; format: functional; in short: as §1
MCF7 [3] = test: Cell cycle arrest in human MCF7 cells assessed as accumulation at S phase at 4 uM after 24 hrs using propidium iodide staining by flow cytometry; format: functional; in short: as §1
MCF7 [4] = test: Increase of cytosolic cytochrome c level in human MCF7 cells at 2 uM after 24 hrs by Western blot analysis; format: functional, cell-based
In short: (§2)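 MCF-7 cells were grown in DMEM with 10% FCS and penicillin/streptomycin at 37 °C in 5% CO2, then treated for 24 h. Cells were lysed in ice-cold RIPA buffer with protease inhibitors and NaF. Protein was measured by Bradford assay, and 30 µg per lane was run on 12% SDS-PAGE and transferred to PVDF. Antibody steps: primary at 4 °C overnight, HRP secondary 1:2000, chemiluminescent detection.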

MCF7 [5] = test: Increase of cytosolic cytochrome c level in human MCF7 cells at 4 uM after 24 hrs by Western blot analysis; format: functional, cell-based; in short: as §2
MCF7 [6] = test: Induction of apoptosis in human MCF7 cells assessed as increase of caspase 8 activation at 2 uM after 1 hr by […] method; format: functional, cell-based
In short: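 Colorimetric caspase-8 kit on lysates of treated MCF-7 cells. The IETD-pNA substrate was incubated with cell lysate at 37 °C for 1 h, and absorbance was read at 405 nm. Untreated cells served as the control.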

MCF7 [7] = test: Induction of apoptosis in human MCF7 cells assessed as increase of caspase 9 activation at 4 uM after 1 hr by fluorimetry based assay; format: functional, cell-based
CCRF-CEM = test: Growth inhibition of human CCRF-CEM cells after 24 hrs by MTT assay; format: functional
HL-60(TB) = test: Growth inhibition of human HL-60(TB) cells after 24 hrs by MTT assay; format: functional; conditions: HL-60, 24 h
[8] = Growth inhibition of human […] cells after 24 hrs by MTT assay; format: functional
SR = test: Growth inhibition of human SR cells after 24 hrs by MTT assay; format: functional
A549 = test: Growth inhibition of human A549 cells after 24 hrs by MTT assay; format: functional; conditions: A549, 24 h
HOP-62 = test: Growth inhibition of human HOP62 cells after 24 hrs by MTT assay; format: functional; conditions: HOP-62, 24 h
HOP-92 = test: Growth inhibition of human HOP92 cells after 24 hrs by MTT assay; format: functional; conditions: HOP-92, 24 h
NCI-H23 = test: Growth inhibition of human NCI-H23 cells after 24 hrs by MTT assay; format: functional; conditions: NCI-H23, 24 h
NCI-H460 = test: Growth inhibition of human NCI-H460 cells after 24 hrs by MTT assay; format: functional; conditions: NCI-H460, 24 h
NCI-H522 = test: Growth inhibition of human NCI-H522 cells after 24 hrs by MTT assay; format: functional; conditions: NCI-H522, 24 h
HCC 2998 = test: Growth inhibition of human HCC2998 cells after 24 hrs by MTT assay; format: functional; conditions: HCC 2998, 24 h
HCT-15 = test: Growth inhibition of human HCT15 cells after 24 hrs by MTT assay; format: functional; conditions: HCT-15, 24 h
KM12 = test: Growth inhibition of human KM12 cells after 24 hrs by MTT assay; format: functional; conditions: KM12, 24 h
SNB-75 = test: Growth inhibition of human SNB75 cells after 24 hrs by MTT assay; format: functional; conditions: SNB-75, 24 h
LOX IMVI = test: Growth inhibition of human LOXIMVI cells after 24 hrs by MTT assay; format: functional
Malme-3M = test: Growth inhibition of human MALME-3M cells after 24 hrs by MTT assay; format: functional
SK-MEL-28 = test: Growth inhibition of human SK-MEL-28 cells after 24 hrs by MTT assay; format: functional; conditions: SK-MEL-28, 24 h
UACC-257 = test: Growth inhibition of human UACC257 cells after 24 hrs by MTT assay; format: functional; conditions: UACC-257, 24 h
UACC-62 = test: Growth inhibition of human UACC62 cells after 24 hrs by MTT assay; format: functional; conditions: UACC-62, 24 h
IGROV-1 = test: Growth inhibition of human IGROV1 cells after 24 hrs by MTT assay; format: functional; conditions: IGROV-1, 24 h
OVCAR-3 = test: Growth inhibition of human OVCAR-3 cells after 24 hrs by MTT assay; format: functional; conditions: OVCAR-3, 24 h
OVCAR-5 = test: Growth inhibition of human OVCAR5 cells after 24 hrs by MTT assay; format: functional; conditions: OVCAR-5, 24 h
SK-OV-3 = test: Growth inhibition of human SKOV3 cells after 24 hrs by MTT assay; format: functional; conditions: SK-OV-3, 24 h
A498 = test: Growth inhibition of human A498 cells after 24 hrs by MTT assay; format: functional; conditions: A498, 24 h
ACHN = test: Growth inhibition of human ACHN cells after 24 hrs by MTT assay; format: functional
RXF 393 = test: Growth inhibition of human RXF393 cells after 24 hrs by MTT assay; format: functional; conditions: RXF 393, 24 h
SN12C = test: Growth inhibition of human SN12C cells after 24 hrs by MTT assay; format: functional
UO-31 = test: Growth inhibition of human UO31 cells after 24 hrs by MTT assay; format: functional; conditions: UO-31, 24 h
NCI/ADR-RES = test: Growth inhibition of human NCI/ADR-RES cells after 24 hrs by MTT assay; format: functional
BT-549 = test: Growth inhibition of human BT549 cells after 24 hrs by MTT assay; format: functional; conditions: BT-549, 24 h
MCF7 [9] = test: Cell cycle arrest in human MCF7 cells assessed as accumulation at G2/M phase at 4 uM after 24 hrs using propidium iodide staining by flow cytometry; format: functional; in short: as §1

SMILES: COc1cc2c(cc1OCCCOc1ccc(-c3cc4ccccc4c4ccccc34)cc1)N=C[C@@H]1CCCN1C2=O
- Activity (MCF7 [1]): 10.7%
- Activity (MCF7 [2]): 75.33%
- Activity (MCF7 [3]): 13.05%
- Activity (MCF7 [4]): Active
- Activity (MCF7 [5]): Active
- Activity (MCF7 [6]): Active
- Activity (MCF7 [7]): Active
- GI50 (CCRF-CEM): 130 nM
- GI50 (HL-60(TB)): 170 nM
- GI50 [8]: 190 nM
- GI50 (SR): 220 nM
- GI50 (A549): 720 nM
- GI50 (HOP-62): 1000 nM
- GI50 (HOP-92): 360 nM
- GI50 (NCI-H23): 1410 nM
- GI50 (NCI-H460): 1040 nM
- GI50 (NCI-H522): 120 nM
- GI50 (HCC 2998): 1210 nM
- GI50 (HCT-15): 1180 nM
- GI50 (KM12): 780 nM
- GI50 (SNB-75): 210 nM
- GI50 (LOX IMVI): 1020 nM
- GI50 (Malme-3M): 1590 nM
- GI50 (SK-MEL-28): 1260 nM
- GI50 (UACC-257): 1360 nM
- GI50 (UACC-62): 630 nM
- GI50 (IGROV-1): 120 nM
- GI50 (OVCAR-3): 250 nM
- GI50 (OVCAR-5): 1200 nM
- GI50 (SK-OV-3): 1560 nM
- GI50 (A498): 690 nM
- GI50 (ACHN): 1260 nM
- GI50 (RXF 393): 240 nM
- GI50 (SN12C): 510 nM
- GI50 (UO-31): 160 nM
- GI50 (NCI/ADR-RES): 1670 nM
- GI50 (BT-549): 270 nM
- Activity (MCF7 [9]): 3.94%
